{
  "source": "ChEMBL document CHEMBL4376835",
  "about": "“Discovery of Nonpungent Transient Receptor Potential Vanilloid 1 (TRPV1) Agonist as Strong Topical Analgesic” (J Med Chem, 2020)",
  "key": {"Rattus norvegicus": {"test_system": "Rattus norvegicus", "assay": "Analgesic activity against L5/L6 spinal nerve ligation-induced neuropathic pain Sprague-Dawley rat model assessed as decrease in neuropathic pain by measuring increase in paw withdrawal threshold in response to von frey filament at 5 to 10 mg/kg, ip compound administered at day 14 after ligation and measured up to 1.5 hrs after drug dosing by up and down method relative to control", "type": "functional", "in_short": "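Rat spinal nerve ligation model of neuropathic pain. Compound was given i.p. at 1, 2, 5 or 10 mg/kg; a gabapentin 65 mg/kg i.p. arm and a saline i.p. arm were run alongside. Von Frey withdrawal thresholds were taken pre-surgery and on days 1, 7 and 14, then at 0.5, 1 and 1.5 h post-dose. Mean±SEM, n=7-8.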"}, "[1]": {"assay": "Genotoxicity in Salmonella typhimurium TA97 incubated for 48 hrs in presence of rat S9 by Ames test", "type": "toxicity, subcellular", "conditions": "salmonella enterica subsp. enterica serovar typhimurium, s9, 48 h"}, "[2]": {"target": "Transient receptor potential cation channel subfamily A member 1 (Mus musculus) (UniProt Q8BLA8)", "sequence (Q8BLA8 whole entry)": "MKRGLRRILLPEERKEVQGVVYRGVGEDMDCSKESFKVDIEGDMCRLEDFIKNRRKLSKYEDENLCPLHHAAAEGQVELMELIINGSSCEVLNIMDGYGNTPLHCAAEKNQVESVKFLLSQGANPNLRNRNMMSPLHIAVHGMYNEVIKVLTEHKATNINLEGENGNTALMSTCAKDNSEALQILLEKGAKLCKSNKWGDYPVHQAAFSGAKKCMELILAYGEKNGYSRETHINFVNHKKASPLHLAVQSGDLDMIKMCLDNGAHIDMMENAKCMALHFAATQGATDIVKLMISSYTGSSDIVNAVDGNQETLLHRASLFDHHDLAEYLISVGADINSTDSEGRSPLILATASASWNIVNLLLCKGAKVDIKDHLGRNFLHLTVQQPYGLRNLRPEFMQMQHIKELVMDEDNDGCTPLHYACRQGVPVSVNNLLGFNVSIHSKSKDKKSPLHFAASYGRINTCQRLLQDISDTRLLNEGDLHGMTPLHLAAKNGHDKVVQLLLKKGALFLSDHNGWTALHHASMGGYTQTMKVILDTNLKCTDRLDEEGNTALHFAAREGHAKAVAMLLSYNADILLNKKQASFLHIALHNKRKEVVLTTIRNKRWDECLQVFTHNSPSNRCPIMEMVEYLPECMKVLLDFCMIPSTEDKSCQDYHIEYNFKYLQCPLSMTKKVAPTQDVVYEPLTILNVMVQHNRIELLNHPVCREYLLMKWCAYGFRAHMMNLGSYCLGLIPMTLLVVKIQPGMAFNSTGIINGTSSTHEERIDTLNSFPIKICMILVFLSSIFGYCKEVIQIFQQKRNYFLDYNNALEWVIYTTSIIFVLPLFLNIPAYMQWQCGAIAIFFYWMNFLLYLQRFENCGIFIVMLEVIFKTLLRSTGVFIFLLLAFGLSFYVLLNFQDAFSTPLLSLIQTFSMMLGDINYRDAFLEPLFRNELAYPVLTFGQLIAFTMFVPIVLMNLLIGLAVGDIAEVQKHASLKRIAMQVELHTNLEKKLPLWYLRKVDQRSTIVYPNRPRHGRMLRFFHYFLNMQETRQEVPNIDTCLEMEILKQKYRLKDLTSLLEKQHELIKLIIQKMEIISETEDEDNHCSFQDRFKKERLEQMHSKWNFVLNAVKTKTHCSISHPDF", "assay": "Agonist activity at mouse TRPA1 expressed in HEK293 cells assessed as increase in calcium influx at 0.3 to 30 uM incubated for 1 min by Fluo-4-AM dye based FLIPR assay", "type": "cell-based", "in_short": "(§1)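 Cells individually transfected with a single TRP channel (TRPV1, hTRPA1, mTRPA1, mTRPV3 or mTRPM8). Intracellular calcium influx recorded by FLIPR after the test compound was applied. Each cell type was also challenged with an agonist suited to its own TRP channel.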"}, "[3]": {"assay": "Genotoxicity in Salmonella typhimurium TA1537 incubated for 48 hrs by Ames test", "type": "toxicity", "conditions": "salmonella enterica subsp. enterica serovar typhimurium"}, "[4]": {"target": "Transient receptor potential cation channel subfamily V member 1 (Rattus norvegicus, UniProt O35433)", "sequence (O35433 whole entry)": "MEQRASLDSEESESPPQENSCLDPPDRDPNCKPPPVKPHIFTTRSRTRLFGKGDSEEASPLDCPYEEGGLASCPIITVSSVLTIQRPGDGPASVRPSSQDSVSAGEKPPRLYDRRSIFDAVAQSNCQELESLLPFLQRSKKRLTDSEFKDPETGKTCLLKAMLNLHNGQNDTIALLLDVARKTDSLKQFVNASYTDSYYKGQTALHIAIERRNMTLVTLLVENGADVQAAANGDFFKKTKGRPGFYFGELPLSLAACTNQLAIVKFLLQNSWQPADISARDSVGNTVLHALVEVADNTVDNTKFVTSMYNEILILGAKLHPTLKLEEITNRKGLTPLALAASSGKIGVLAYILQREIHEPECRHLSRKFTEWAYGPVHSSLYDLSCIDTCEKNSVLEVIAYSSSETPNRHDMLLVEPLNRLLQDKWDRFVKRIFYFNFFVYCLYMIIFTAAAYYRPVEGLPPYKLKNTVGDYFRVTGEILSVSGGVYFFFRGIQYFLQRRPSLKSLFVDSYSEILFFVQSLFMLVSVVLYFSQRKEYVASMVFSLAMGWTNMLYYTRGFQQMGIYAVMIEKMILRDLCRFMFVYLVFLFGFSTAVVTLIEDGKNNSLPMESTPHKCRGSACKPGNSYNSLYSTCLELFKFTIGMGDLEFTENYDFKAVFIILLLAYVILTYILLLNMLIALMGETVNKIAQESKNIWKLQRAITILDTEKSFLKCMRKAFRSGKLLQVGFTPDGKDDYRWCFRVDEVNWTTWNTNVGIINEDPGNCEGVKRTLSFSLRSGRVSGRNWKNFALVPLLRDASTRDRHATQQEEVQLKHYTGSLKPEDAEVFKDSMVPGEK", "assay": "Agonist activity at rat TRPV1 expressed in CHO cells assessed as increase in 45Ca2+ uptake incubated for 5 mins by liquid scintillation counting method", "type": "cell-based", "in_short": "(§2)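 Human or rat TRPV1 heterologously expressed in CHO cells; agonism read as 45Ca2+ uptake, run as previously described. Values are the mean of at least three experiments.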"}, "[5]": {"assay": "Genotoxicity in Salmonella typhimurium TA102 incubated for 48 hrs in presence of rat S9 by Ames test", "type": "toxicity, subcellular", "conditions": "salmonella enterica subsp. enterica serovar typhimurium, s9, 48 h"}, "[6]": {"target": "T1, Transient receptor potential cation channel subfamily V member 1 (Homo sapiens, UniProt Q8NER1)", "T1 sequence (Q8NER1 whole entry)": "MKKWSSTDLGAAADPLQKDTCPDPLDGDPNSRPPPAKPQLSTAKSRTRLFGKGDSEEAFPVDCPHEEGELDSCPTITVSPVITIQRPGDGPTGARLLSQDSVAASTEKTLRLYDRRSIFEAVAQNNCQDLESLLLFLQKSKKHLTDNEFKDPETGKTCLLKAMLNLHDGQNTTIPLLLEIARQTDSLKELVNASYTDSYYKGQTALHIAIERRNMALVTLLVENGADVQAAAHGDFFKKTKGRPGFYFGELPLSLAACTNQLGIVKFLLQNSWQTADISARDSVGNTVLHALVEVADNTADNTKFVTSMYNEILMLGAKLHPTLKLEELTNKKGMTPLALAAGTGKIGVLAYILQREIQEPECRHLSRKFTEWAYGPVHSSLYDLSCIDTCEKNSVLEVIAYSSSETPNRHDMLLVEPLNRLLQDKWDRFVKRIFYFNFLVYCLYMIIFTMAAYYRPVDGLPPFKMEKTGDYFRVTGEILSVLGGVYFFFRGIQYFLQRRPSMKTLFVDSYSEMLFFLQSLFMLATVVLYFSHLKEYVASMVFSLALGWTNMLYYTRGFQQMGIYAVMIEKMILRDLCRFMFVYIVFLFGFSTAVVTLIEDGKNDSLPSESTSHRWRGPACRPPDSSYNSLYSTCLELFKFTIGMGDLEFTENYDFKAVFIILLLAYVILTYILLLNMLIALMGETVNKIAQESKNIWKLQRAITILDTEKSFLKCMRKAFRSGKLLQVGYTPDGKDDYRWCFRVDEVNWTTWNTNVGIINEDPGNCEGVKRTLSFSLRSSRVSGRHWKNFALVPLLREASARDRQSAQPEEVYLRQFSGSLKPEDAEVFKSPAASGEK", "assay": "Agonist activity at human TRPV1 expressed in CHO cells assessed as increase in 45Ca2+ uptake incubated for 5 mins by liquid scintillation counting method", "type": "cell-based", "in_short": "as §2"}, "[7]": {"assay": "Toxicity in Sprague-Dawley rat assessed as pathological problems administered topically daily for 4 weeks", "conditions": "in vivo, topical_or_ocular, 672 h", "in_short": "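Rats given daily topical application for 4 weeks, then examined for pathological findings.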"}, "Mus musculus [8]": {"test_system": "Mus musculus", "assay": "(§3) Analgesic activity against formalin-induced nociception ICR mouse model assessed as reduction in pain behaviour by measuring less licking of formalin injected hind paw at 1 mg/kg, ip pretreated with compound 30 mins prior to formalin induction measured during second phase (20-30 mins after formalin injection) by formalin test", "type": "functional", "in_short": "(§4)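 Mice were dosed i.p. with 0.1–10 mg/kg, with vehicle and gabapentin (50, 100 mg/kg i.p.) arms. 2% formalin was injected into the dorsal hindpaw, and paw-licking time was recorded for the first phase (5 min) and the second phase (20–30 min). ED50 was taken from the dose–response. Mean±SEM, n=8.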"}, "[9]": {"target": "Transient receptor potential cation channel subfamily V member 1 (Rattus norvegicus) (UniProt O35433)", "sequence (O35433 whole entry)": "as the sequence (O35433 whole entry) above", "assay": "Potency index, ratio of Ki of capsaicin to Ki for displacement of [3H]RTX from rat TRPV1 expressed in CHO cells incubated for 60 mins by scintillation counting method", "type": "cell-based"}, "[10]": {"assay": "Genotoxicity in CHO-WBLT cells assessed as chromosomal aberration incubated for 6 hrs in presence of rat S9 by Q-banding technique", "type": "toxicity, subcellular, Cricetulus griseus", "conditions": "chinese hamster, s9, 6 h"}, "[11]": {"target": "T1, Transient receptor potential cation channel subfamily V member 1", "assay": "Displacement of [3H]-RTX from human TRPV1 expressed in CHO cells incubated for 60 mins by radioligand competition assay based scintillation counting method", "type": "cell-based"}, "[12]": {"target": "Transient receptor potential cation channel subfamily A member 1 (Homo sapiens) (UniProt O75762)", "sequence (O75762 whole entry)": "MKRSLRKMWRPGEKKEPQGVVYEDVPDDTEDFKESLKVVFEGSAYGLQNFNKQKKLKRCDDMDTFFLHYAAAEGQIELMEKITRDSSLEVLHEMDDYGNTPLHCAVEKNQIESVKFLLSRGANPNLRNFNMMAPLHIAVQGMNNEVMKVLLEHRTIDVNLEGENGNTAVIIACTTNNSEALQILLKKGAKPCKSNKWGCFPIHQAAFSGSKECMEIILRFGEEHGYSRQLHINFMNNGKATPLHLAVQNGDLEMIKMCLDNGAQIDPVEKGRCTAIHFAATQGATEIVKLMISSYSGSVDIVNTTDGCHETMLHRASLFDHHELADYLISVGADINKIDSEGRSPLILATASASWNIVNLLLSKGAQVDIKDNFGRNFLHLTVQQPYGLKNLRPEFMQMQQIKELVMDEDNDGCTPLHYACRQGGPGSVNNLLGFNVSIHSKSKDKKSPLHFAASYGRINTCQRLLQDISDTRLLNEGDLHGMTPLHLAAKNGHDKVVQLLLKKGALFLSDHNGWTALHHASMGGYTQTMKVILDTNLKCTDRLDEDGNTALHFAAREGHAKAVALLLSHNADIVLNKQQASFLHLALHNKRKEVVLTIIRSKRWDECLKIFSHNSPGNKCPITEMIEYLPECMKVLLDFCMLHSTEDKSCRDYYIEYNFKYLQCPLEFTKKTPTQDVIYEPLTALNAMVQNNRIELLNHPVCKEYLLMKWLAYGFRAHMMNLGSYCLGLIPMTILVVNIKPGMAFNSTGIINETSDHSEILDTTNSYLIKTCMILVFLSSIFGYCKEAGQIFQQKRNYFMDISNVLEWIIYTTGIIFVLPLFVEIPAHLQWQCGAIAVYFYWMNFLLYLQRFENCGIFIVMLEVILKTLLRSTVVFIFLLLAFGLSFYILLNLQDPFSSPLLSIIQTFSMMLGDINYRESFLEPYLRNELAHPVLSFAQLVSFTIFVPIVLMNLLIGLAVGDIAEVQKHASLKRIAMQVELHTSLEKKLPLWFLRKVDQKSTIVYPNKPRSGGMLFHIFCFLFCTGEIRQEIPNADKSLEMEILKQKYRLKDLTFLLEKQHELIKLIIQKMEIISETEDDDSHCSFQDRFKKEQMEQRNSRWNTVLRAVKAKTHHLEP", "assay": "Agonist activity at human TRPA1 expressed in HEK293 cells assessed as increase in calcium influx at 0.3 to 30 uM incubated for 1 min by Fluo-4-AM dye based FLIPR assay", "type": "cell-based", "in_short": "as §1"}, "[13]": {"assay": "Genotoxicity in Salmonella typhimurium TA98 incubated for 48 hrs by Ames test", "type": "toxicity", "conditions": "salmonella enterica subsp. enterica serovar typhimurium"}, "Mus musculus [14]": {"test_system": "Mus musculus", "assay": "Induction of hypothermia in ICR mouse assessed as decrease in body temperature at 0.5 mg/kg, ip coadministered with capsaicin and measured for 7 hrs", "type": "functional, organism-based"}, "[15]": {"assay": "Toxicity in po dosed ICR mouse administered as single dose", "type": "organism-based", "conditions": "in vivo"}, "Mus musculus [16]": {"test_system": "Mus musculus", "assay": "Induction of hypothermia in ip dosed ICR mouse assessed as decrease in body temperature measured for 7 hrs", "type": "functional, organism-based"}, "[17]": {"assay": "Genotoxicity in Salmonella typhimurium TA100 incubated for 48 hrs in presence of rat S9 by Ames test", "type": "toxicity, subcellular", "conditions": "salmonella enterica subsp. enterica serovar typhimurium, s9, 48 h"}, "Mus musculus [18]": {"test_system": "Mus musculus", "assay": "as §3, with “in ip dosed” for “against”, “paw” for “paw at 1 mg/kg, ip”", "type": "functional", "in_short": "as §4"}, "[19]": {"target": "T2, Transient receptor potential cation channel subfamily V member 3 (Mus musculus) (UniProt Q8K424)", "T2 sequence (whole entry)": "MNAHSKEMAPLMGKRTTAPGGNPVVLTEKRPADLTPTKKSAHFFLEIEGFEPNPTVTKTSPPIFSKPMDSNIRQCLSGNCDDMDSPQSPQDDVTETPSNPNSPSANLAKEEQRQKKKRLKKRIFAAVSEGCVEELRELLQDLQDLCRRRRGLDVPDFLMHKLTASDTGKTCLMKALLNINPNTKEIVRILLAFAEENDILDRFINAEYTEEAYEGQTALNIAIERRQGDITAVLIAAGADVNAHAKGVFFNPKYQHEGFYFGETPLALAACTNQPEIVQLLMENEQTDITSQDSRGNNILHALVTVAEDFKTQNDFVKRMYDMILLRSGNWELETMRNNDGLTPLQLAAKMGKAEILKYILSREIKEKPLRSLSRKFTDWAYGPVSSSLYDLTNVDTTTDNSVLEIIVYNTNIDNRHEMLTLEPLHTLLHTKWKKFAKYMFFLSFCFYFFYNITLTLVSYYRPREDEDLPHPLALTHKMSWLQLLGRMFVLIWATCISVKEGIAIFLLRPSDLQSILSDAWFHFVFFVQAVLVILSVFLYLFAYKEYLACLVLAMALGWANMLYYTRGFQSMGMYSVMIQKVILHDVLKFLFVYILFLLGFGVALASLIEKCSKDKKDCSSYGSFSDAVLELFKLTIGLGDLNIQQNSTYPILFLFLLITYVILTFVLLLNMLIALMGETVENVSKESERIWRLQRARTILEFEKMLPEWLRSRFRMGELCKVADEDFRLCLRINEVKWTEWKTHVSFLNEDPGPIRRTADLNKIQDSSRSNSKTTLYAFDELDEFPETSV", "assay": "Agonist activity at mouse TRPV3 expressed in HEK293 cells assessed as increase in calcium influx at 0.3 to 30 uM incubated for 1 min by Fluo-4-AM dye based FLIPR assay", "type": "cell-based", "in_short": "as §1"}, "[20]": {"assay": "Toxicity in ICR mouse assessed as skin irritation by measuring ear scratching administered topically and measured for 30 mins", "conditions": "in vivo, topical_or_ocular, 0.5 h", "in_short": "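Ear scratching test: a solution of the agent was applied to mouse ears, and scratching movements were counted over the following 30 min.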"}, "[21]": {"assay": "Genotoxicity in CHO-WBLT cells assessed as chromosomal aberration incubated for 6 hrs in presence of rat S9 by laser scan cytometry", "type": "toxicity, subcellular, Cricetulus griseus", "conditions": "chinese hamster, s9, 6 h"}},
  "note": "The source made the active and inactive calls.",
  "data": [
    {"compound": "CC(C)(C)c1nc(-c2cccc(Cl)c2)c(CNC(=O)Nc2ccc(CO)c(F)c2)s1", "values": [
      {"measurement": "MPE", "setting": "Rattus norvegicus", "result": 100, "unit": "%"},
      {"measurement": "Activity", "setting": "[1]", "result": "Non-Toxic"},
      {"measurement": "Activity", "setting": "[2]", "result": "inactive"},
      {"measurement": "Activity", "setting": "[3]", "result": "Non-Toxic"},
      {"measurement": "EC50", "setting": "[4]", "result": 93, "unit": "nM"},
      {"measurement": "Activity", "setting": "[5]", "result": "Non-Toxic"},
      {"measurement": "EC50", "setting": "[6]", "result": 5.05, "unit": "nM"},
      {"measurement": "Activity", "setting": "[7]", "result": "Non-Toxic"},
      {"measurement": "MPE", "setting": "Mus musculus [8]", "result": 100, "unit": "%"},
      {"measurement": "Ratio Ki", "setting": "[9]", "result": 80},
      {"measurement": "Activity", "setting": "[10]", "result": "Non-Toxic"},
      {"measurement": "Ki", "setting": "[11]", "result": 11.4, "unit": "nM"},
      {"measurement": "Activity", "setting": "[12]", "result": "inactive"},
      {"measurement": "Activity", "setting": "[13]", "result": "Non-Toxic"},
      {"measurement": "Activity", "setting": "Mus musculus [14]", "result": "Active"},
      {"measurement": "LD50", "setting": "[15]", "result": "> 2000", "unit": "mg/kg"},
      {"measurement": "Activity", "setting": "Mus musculus [16]", "result": "Dose-dependent effect"},
      {"measurement": "Activity", "setting": "[17]", "result": "Non-Toxic"},
      {"measurement": "Activity", "setting": "Mus musculus [18]", "result": "Dose-dependent effect"},
      {"measurement": "ED50", "setting": "Mus musculus [18]", "result": 0.16, "unit": "mg/kg"},
      {"measurement": "Activity", "setting": "[19]", "result": "inactive"},
      {"measurement": "Activity", "setting": "[20]", "result": "Non-Toxic"},
      {"measurement": "Activity", "setting": "[21]", "result": "Non-Toxic"}
    ]}
  ]
}
